# According to article PMC6606825 (Journal of Ginseng Research, 2018):
# Assay: Pharmacokinetics of CK and its metabolite 20
# Format: in vivo, healthy Chinese volunteers
# Summary of the method: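 Healthy adults given one oral tablet dose fasting (overnight, or 10 h in a crossover food-effect arm); 30 subjects from the 100/200/400 mg groups were pooled with 24 from 200 mg fasting periods. Plasma was stored at −70°C, extracted with MTBE plus internal standards and assayed by LC-MS/MS. Cmax was observed and AUClast calculated by linear trapezoid, each divided by dose. The metabolite/parent ratio was also calculated. Genotyping used Sequenom MassARRAY, and log-transformed values were compared by one-way ANOVA.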
# [1] = ABCC4 rs1151471 CC, n = 2, mean (SD)
smiles,measurement,setting,value
"CC(C)=CCC[C@](C)(O)[C@H]1CC[C@]2(C)[C@@H]1[C@H](O)C[C@@H]1[C@@]3(C)CC[C@H](O)C(C)(C)[C@@H]3CC[C@]12C [20(S)-PPD, 20(S)-protopanaxadiol]",20(S)-PPD AUClast/D,"ABCB1 rs1045642 AA, mean (SD)",0.59 (0.42)
same,20(S)-PPD Cmax/D,"ABCB1 rs1045642 AA, mean (SD)",0.02 (0.02)
same,Ratio 20(S)-PPD/CK AUClast/D,"ABCB1 rs1045642 AA, mean (SD)",1.99 (1.55) %
same,Ratio 20(S)-PPD/CK Cmax/D,"ABCB1 rs1045642 AA, mean (SD)",0.54 (0.42) %
same,20(S)-PPD AUClast/D,"ABCB1 rs1045642 AG, mean (SD)",0.87 (0.93)
same,20(S)-PPD Cmax/D,"ABCB1 rs1045642 AG, mean (SD)",0.03 (0.03)
same,Ratio 20(S)-PPD/CK AUClast/D,"ABCB1 rs1045642 AG, mean (SD)",5.28 (8.05) %
same,Ratio 20(S)-PPD/CK Cmax/D,"ABCB1 rs1045642 AG, mean (SD)",1.49 (2.26) %
same,20(S)-PPD AUClast/D,"ABCB1 rs1045642 GG, mean (SD)",0.82 (0.62)
same,20(S)-PPD Cmax/D,"ABCB1 rs1045642 GG, mean (SD)",0.03 (0.02)
same,Ratio 20(S)-PPD/CK AUClast/D,"ABCB1 rs1045642 GG, mean (SD)",3.23 (2.77) %
same,Ratio 20(S)-PPD/CK Cmax/D,"ABCB1 rs1045642 GG, mean (SD)",0.80 (0.66) %
same,20(S)-PPD AUClast/D,"ABCB1 rs1128503 AA, mean (SD)",0.90 (0.79)
same,20(S)-PPD Cmax/D,"ABCB1 rs1128503 AA, mean (SD)",0.03 (0.03)
same,Ratio 20(S)-PPD/CK AUClast/D,"ABCB1 rs1128503 AA, mean (SD)",4.27 (5.15) %
same,Ratio 20(S)-PPD/CK Cmax/D,"ABCB1 rs1128503 AA, mean (SD)",1.30 (2.07) %
same,20(S)-PPD AUClast/D,"ABCB1 rs1128503 AG, mean (SD)",0.77 (0.80)
same,20(S)-PPD Cmax/D,"ABCB1 rs1128503 AG, mean (SD)",0.03 (0.03)
same,Ratio 20(S)-PPD/CK AUClast/D,"ABCB1 rs1128503 AG, mean (SD)",4.67 (7.55) %
same,Ratio 20(S)-PPD/CK Cmax/D,"ABCB1 rs1128503 AG, mean (SD)",1.12 (1.52) %
same,20(S)-PPD AUClast/D,"ABCB1 rs1128503 GG, mean (SD)",0.73 (0.70)
same,20(S)-PPD Cmax/D,"ABCB1 rs1128503 GG, mean (SD)",0.02 (0.02)
same,Ratio 20(S)-PPD/CK AUClast/D,"ABCB1 rs1128503 GG, mean (SD)",1.89 (0.94) %
same,Ratio 20(S)-PPD/CK Cmax/D,"ABCB1 rs1128503 GG, mean (SD)",0.46 (0.25) %
same,20(S)-PPD AUClast/D,"ABCB1 rs2032582 AA, mean (SD)",0.78 (0.53)
same,20(S)-PPD Cmax/D,"ABCB1 rs2032582 AA, mean (SD)",0.03 (0.02)
same,Ratio 20(S)-PPD/CK AUClast/D,"ABCB1 rs2032582 AA, mean (SD)",4.64 (7.42) %
same,Ratio 20(S)-PPD/CK Cmax/D,"ABCB1 rs2032582 AA, mean (SD)",1.20 (1.55) %
same,20(S)-PPD Cmax/D,"ABCB1 rs2032582 CA, mean (SD)",0.03 (0.03)
same,Ratio 20(S)-PPD/CK AUClast/D,"ABCB1 rs2032582 CA, mean (SD)",4.60 (7.08) %
same,Ratio 20(S)-PPD/CK Cmax/D,"ABCB1 rs2032582 CA, mean (SD)",1.34 (2.13) %
same,20(S)-PPD AUClast/D,"ABCB1 rs2032582 CC, mean (SD)",0.92 (0.62)
same,20(S)-PPD Cmax/D,"ABCB1 rs2032582 CC, mean (SD)",0.03 (0.02)
same,Ratio 20(S)-PPD/CK AUClast/D,"ABCB1 rs2032582 CC, mean (SD)",3.50 (2.84) %
same,Ratio 20(S)-PPD/CK Cmax/D,"ABCB1 rs2032582 CC, mean (SD)",0.74 (0.49) %
same,20(S)-PPD AUClast/D,"ABCC2 rs717620 CC, mean (SD)",0.64 (0.51)
same,20(S)-PPD Cmax/D,"ABCC2 rs717620 CC, mean (SD)",0.02 (0.02)
same,Ratio 20(S)-PPD/CK AUClast/D,"ABCC2 rs717620 CC, mean (SD)",3.02 (4.69) %
same,Ratio 20(S)-PPD/CK Cmax/D,"ABCC2 rs717620 CC, mean (SD)",0.77 (0.99) %
same,20(S)-PPD AUClast/D,"ABCC2 rs717620 CT, mean (SD)",1.09 (1.02)
same,20(S)-PPD Cmax/D,"ABCC2 rs717620 CT, mean (SD)",0.04 (0.04)
same,Ratio 20(S)-PPD/CK AUClast/D,"ABCC2 rs717620 CT, mean (SD)",6.00 (7.83) %
same,Ratio 20(S)-PPD/CK Cmax/D,"ABCC2 rs717620 CT, mean (SD)",1.65 (2.39) %
same,20(S)-PPD AUClast/D,"ABCC2 rs2273697 GA, mean (SD)",0.81 (0.63)
same,20(S)-PPD Cmax/D,"ABCC2 rs2273697 GA, mean (SD)",0.03 (0.02)
same,Ratio 20(S)-PPD/CK AUClast/D,"ABCC2 rs2273697 GA, mean (SD)",4.54 (6.68) %
same,Ratio 20(S)-PPD/CK Cmax/D,"ABCC2 rs2273697 GA, mean (SD)",0.96 (1.36) %
same,20(S)-PPD AUClast/D,"ABCC2 rs2273697 GG, mean (SD)",0.83 (0.84)
same,20(S)-PPD Cmax/D,"ABCC2 rs2273697 GG, mean (SD)",0.03 (0.03)
same,Ratio 20(S)-PPD/CK AUClast/D,"ABCC2 rs2273697 GG, mean (SD)",4.19 (6.15) %
same,Ratio 20(S)-PPD/CK Cmax/D,"ABCC2 rs2273697 GG, mean (SD)",1.22 (1.87) %
same,20(S)-PPD AUClast/D,"ABCC2 rs2756109 GG, mean (SD)",0.61 (0.41)
same,20(S)-PPD Cmax/D,"ABCC2 rs2756109 GG, mean (SD)",0.02 (0.02)
same,Ratio 20(S)-PPD/CK AUClast/D,"ABCC2 rs2756109 GG, mean (SD)",2.42 (1.84) %
same,20(S)-PPD AUClast/D,"ABCC2 rs3740066 CC, mean (SD)",0.64 (0.51)
same,20(S)-PPD Cmax/D,"ABCC2 rs3740066 CC, mean (SD)",0.02 (0.02)
same,Ratio 20(S)-PPD/CK AUClast/D,"ABCC2 rs3740066 CC, mean (SD)",3.03 (4.8) %
same,Ratio 20(S)-PPD/CK Cmax/D,"ABCC2 rs3740066 CC, mean (SD)",0.78 (1.02) %
same,20(S)-PPD AUClast/D,"ABCC2 rs3740066 CT, mean (SD)",1.06 (0.99)
same,20(S)-PPD Cmax/D,"ABCC2 rs3740066 CT, mean (SD)",0.04 (0.03)
same,Ratio 20(S)-PPD/CK AUClast/D,"ABCC2 rs3740066 CT, mean (SD)",5.95 (7.51) %
same,Ratio 20(S)-PPD/CK Cmax/D,"ABCC2 rs3740066 CT, mean (SD)",1.63 (2.29) %
same,20(S)-PPD AUClast/D,"ABCC2 rs3740066 TT, n = 1",0.58 (—)
same,20(S)-PPD Cmax/D,"ABCC2 rs3740066 TT, n = 1",0.01 (—)
same,Ratio 20(S)-PPD/CK AUClast/D,"ABCC2 rs3740066 TT, n = 1",1.04 (—) %
same,Ratio 20(S)-PPD/CK Cmax/D,"ABCC2 rs3740066 TT, n = 1",0.22 (—) %
same,20(S)-PPD AUClast/D,"ABCC3 rs4148416 CC, mean (SD)",0.77 (0.69)
same,20(S)-PPD Cmax/D,"ABCC3 rs4148416 CC, mean (SD)",0.03 (0.02)
same,Ratio 20(S)-PPD/CK AUClast/D,"ABCC3 rs4148416 CC, mean (SD)",3.64 (5.23) %
same,Ratio 20(S)-PPD/CK Cmax/D,"ABCC3 rs4148416 CC, mean (SD)",0.90 (1.07) %
same,20(S)-PPD AUClast/D,"ABCC3 rs4148416 CT, mean (SD)",0.99 (1.01)
same,20(S)-PPD Cmax/D,"ABCC3 rs4148416 CT, mean (SD)",0.04 (0.04)
same,Ratio 20(S)-PPD/CK AUClast/D,"ABCC3 rs4148416 CT, mean (SD)",6.12 (8.47) %
same,Ratio 20(S)-PPD/CK Cmax/D,"ABCC3 rs4148416 CT, mean (SD)",1.87 (2.85) %
same,20(S)-PPD AUClast/D,"ABCC3 rs4793665 CT, mean (SD)",0.61 (0.58)
same,20(S)-PPD Cmax/D,"ABCC3 rs4793665 CT, mean (SD)",0.02 (0.02)
same,Ratio 20(S)-PPD/CK AUClast/D,"ABCC3 rs4793665 CT, mean (SD)",2.27 (2.88) %
same,Ratio 20(S)-PPD/CK Cmax/D,"ABCC3 rs4793665 CT, mean (SD)",0.54 (0.52) %
same,20(S)-PPD AUClast/D,"ABCC3 rs4793665 TT, mean (SD)",0.89 (0.82)
same,20(S)-PPD Cmax/D,"ABCC3 rs4793665 TT, mean (SD)",0.03 (0.03)
same,Ratio 20(S)-PPD/CK AUClast/D,"ABCC3 rs4793665 TT, mean (SD)",4.86 (6.83) %
same,Ratio 20(S)-PPD/CK Cmax/D,"ABCC3 rs4793665 TT, mean (SD)",1.32 (1.92) %
same,20(S)-PPD AUClast/D,"ABCC3 rs12051822 GA, mean (SD)",1.17 (0.94)
same,20(S)-PPD Cmax/D,"ABCC3 rs12051822 GA, mean (SD)",0.04 (0.03)
same,Ratio 20(S)-PPD/CK AUClast/D,"ABCC3 rs12051822 GA, mean (SD)",6.84 (8.31) %
same,Ratio 20(S)-PPD/CK Cmax/D,"ABCC3 rs12051822 GA, mean (SD)",1.44 (1.56) %
same,20(S)-PPD AUClast/D,"ABCC3 rs12051822 GG, mean (SD)",0.74 (0.72)
same,20(S)-PPD Cmax/D,"ABCC3 rs12051822 GG, mean (SD)",0.03 (0.03)
same,Ratio 20(S)-PPD/CK AUClast/D,"ABCC3 rs12051822 GG, mean (SD)",3.60 (5.48) %
same,Ratio 20(S)-PPD/CK Cmax/D,"ABCC3 rs12051822 GG, mean (SD)",1.09 (1.81) %
same,20(S)-PPD AUClast/D,[1],2.65 (1.59)
same,20(S)-PPD Cmax/D,[1],0.09 (0.03)
same,Ratio 20(S)-PPD/CK AUClast/D,[1],20.61 (14.96) %
same,Ratio 20(S)-PPD/CK Cmax/D,[1],4.33 (2.43) %
same,20(S)-PPD AUClast/D,"ABCC4 rs1151471 TC, mean (SD)",0.99 (0.81)
same,20(S)-PPD Cmax/D,"ABCC4 rs1151471 TC, mean (SD)",0.04 (0.03)
same,Ratio 20(S)-PPD/CK AUClast/D,"ABCC4 rs1151471 TC, mean (SD)",5.99 (7.30) %
same,Ratio 20(S)-PPD/CK Cmax/D,"ABCC4 rs1151471 TC, mean (SD)",1.83 (2.49) %
same,20(S)-PPD AUClast/D,"ABCC4 rs1151471 TT, mean (SD)",0.58 (0.54)
same,20(S)-PPD Cmax/D,"ABCC4 rs1151471 TT, mean (SD)",0.02 (0.02)
